Measurements collected from several papers.
Each line is one published result; the experiments were not run side by side.
Target: Calcium/calmodulin-dependent protein kinase type II subunit delta (CAMK2D, Homo sapiens, UniProt Q13557)

SMILES | test | conditions | remaining binding [%]
COc1ncc2cc3ccccc3nc2c1C#N | cell-free assay, competition with immobilised ligand | 5 µM | 98
CNC(=O)c1ccc(Nc2ncc(C(F)(F)F)c(NCc3nccnc3N(C)S(C)(=O)=O)n2)cc1 | cell-free assay, competition with immobilised ligand | 0.1 µM | 83
CN(CCCC(F)(F)F)c1nccc(-c2cnn3ncccc23)n1 | binding | 1 µM | 100
O=C(c1ccc(Nc2nccc(-c3cc4ccccc4s3)n2)cc1)N1CCC(N2CCCC2)CC1 | binding, competition with immobilised ligand | 1 µM | 81
O=C(Nc1c[nH]nc1C(=O)NC1CCNCC1)c1cc(F)cc(F)c1 | binding, competition with immobilised ligand | 1 µM | 100
CN(C)c1nccc(-c2cnn3ncccc23)n1 | binding | 1 µM | 100
CCS(=O)(=O)c1cc2cc(C[C@](O)(CC(C)(C)c3ccc(F)cc3C(N)=O)C(F)(F)F)[nH]c2cn1 | cell-free assay, competition with immobilised ligand | 1 µM | 100
c1cnn2ncc(-c3ccnc(N4CCC45COC5)n3)c2c1 | binding | 1 µM | 83
C[C@@H](c1ccc(-n2cnc3c(N)ncnc32)cc1)N1CCc2nn(C)c(Cc3ccccc3)c2C1=O | binding, competition with immobilised ligand | 0.1 µM | 93
N[C@H]1CCN(c2nccc(-c3cnn4ncccc34)n2)C1 | binding | 1 µM | 100
COc1cc(-c2cn(C3CCc4ccccc4N(CC(F)(F)F)C3=O)nn2)ccc1-n1ccc(C)n1 (stereo not shown) | cell-free assay, competition with immobilised ligand | 1 µM | 100
C[C@@H]1CCN(c2nccc(-c3cnn4ncccc34)n2)C1 | binding | 1 µM | 100
FC(F)(F)Oc1cccc(-c2cnc3ccc(-c4ccncc4)nn23)c1 | cell-free assay, competition with immobilised ligand | 5 µM | 33
O=C(c1ccc(Nc2ncc(Cl)c(-c3cc4ccccc4s3)n2)cc1)N1CCC(N2CCCC2)CC1 | binding, competition with immobilised ligand | 1 µM | 80
C=CC(=O)N1CCC(C(=O)NCC(=O)N2CCN(c3nc(-c4cnc(N)nc4C(F)F)nc(N4CCOCC4)n3)CC2)CC1 | binding, competition with immobilised ligand | 1 µM | 100
CCN1CCN(Cc2ccc(C(=O)Nc3ccc(C)c(Oc4ccc5c(c4)CC(=O)N5)c3)cc2C(F)(F)F)CC1 | binding, competition with immobilised ligand | 1 µM | 100
Cc1c(C(=O)O)cc(-c2ccc(C3CCNCC3)cc2)c2ccc(-c3ccc(C(F)(F)F)cc3)cc12 | cell-free assay, competition with immobilised ligand | 1 µM | 100
Cc1cnc(Nc2ccc(C(=O)N3CCC(N4CCCC4)CC3)cc2)nc1-c1cc2ccccc2s1 | binding, competition with immobilised ligand | 1 µM | 73
O=c1nc(-c2ccccn2)sc2ccccc12 | cell-free assay, competition with immobilised ligand | 1 µM | 90
Cc1cnn2ncc(-c3ccnc(N(C)C)n3)c2c1 | binding | 1 µM | 78
C[C@H](c1cccc(C#N)c1)n1cc(Cl)cc(C(N)=O)c1=N | cell-free assay, competition with immobilised ligand | 1 µM | 100
COc1cnc(Nc2cccc(S(N)(=O)=O)c2)nc1N1CCN(c2ccccc2)C(=O)C1 | binding, competition with immobilised ligand | 1 µM | 100
